# Assay outcomes (PubChem)
# zfTRPN1 agonist – activates the zebrafish TRPN1 channel; AID 1424; HEK293 zebrafish TRPN1-YFP, Fluo-8 calcium fluorescence; 100% = response to 87 µM carbachol; 220,000 compounds, 0.18% hits; activation, % at 3 µM;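 active = activation above its plate's cutoff, the mean activation of test wells on that plate plus 3 SD, cut at about 19% in these data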;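 also: 0% = DMSO alone and 100% = 87 µM carbachol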
#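 Material: zebrafish TRPN1-YFP in HEK293 cells; Doses: single test compound dose, 3 µM nominal, 0.3% DMSO; Timing: dye loading 1 h at 37 °C, then 30 min room temperature; Technique: intracellular calcium fluorescence with Fluo-8; Benchmarks: high carbachol 87 µM, low DMSO alone.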
# TRPML3 agonist – human mucolipin-3 channel agonism | Q8TDD5 | HEK293 TRPML3-YFP, Fluo-8 calcium fluorescence; 100% = the carbachol control signal | activation, % at 3 µM | 220,000 compounds, 0.29% hits | AID 1448;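 active = activation above its plate's cutoff, the mean activation of the plate's test wells plus 3 SD, cut at about 12% in these data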;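 also: 0% = DMSO only wells and 100% = carbachol wells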
# Target sequence (Q8TDD5 whole entry, looked up): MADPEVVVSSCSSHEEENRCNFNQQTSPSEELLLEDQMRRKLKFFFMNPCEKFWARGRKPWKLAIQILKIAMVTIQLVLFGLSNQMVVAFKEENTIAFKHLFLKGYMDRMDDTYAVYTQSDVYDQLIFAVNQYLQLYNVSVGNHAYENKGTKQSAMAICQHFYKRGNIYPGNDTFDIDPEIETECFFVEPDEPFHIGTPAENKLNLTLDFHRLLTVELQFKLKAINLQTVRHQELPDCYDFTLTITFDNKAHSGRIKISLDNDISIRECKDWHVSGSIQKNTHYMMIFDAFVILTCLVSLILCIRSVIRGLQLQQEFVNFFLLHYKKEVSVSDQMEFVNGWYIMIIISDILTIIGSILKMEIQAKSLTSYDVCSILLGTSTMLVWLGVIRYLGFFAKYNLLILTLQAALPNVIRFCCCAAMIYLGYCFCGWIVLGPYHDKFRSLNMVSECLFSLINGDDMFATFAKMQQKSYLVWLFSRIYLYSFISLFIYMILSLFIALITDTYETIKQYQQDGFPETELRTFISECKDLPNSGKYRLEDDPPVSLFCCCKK
#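 Test system – HEK293 line with stable expression of human TRPML3-YFP channel · Control set – carbachol 87 µM final as high control (100%), DMSO as low control (0%) · Signal – Fluo-8 calcium dye fluorescence, ex 470-495, em 515-575 nm · Incubation – 1-h 37 °C dye load, 5-s basal, 120-s post-compound reads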
# V1aR counter – V1a receptor agonism, counter-screen for OXTR agonists; CHO-V1R cells, Fluo-8 calcium fluorescence, agonist mode; 0% DMSO, 100% 3 nM vasopressin; activation, % at 3 µM; P37288; 320,000 compounds, 0.25% hits;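 active = activation above the mean activation of all tested compounds plus 3 SD, per screening run, cut at about 20% in these data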;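 also: signal is peak over basal fluorescence ratio across a 100 second FLIPR read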
# OXTR ag – human OXTR agonism. P30559. 320,000 compounds, 0.32% hits. CHO-OTR cells, Fluo-8 calcium fluorescence; normalized: DMSO 0%, oxytocin 100%. activation, % at 3 µM. AID 2435;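 active = activation above the mean of all tested compounds plus 3 SD, cutoff set per screening run, cut at about 20% in these data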;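 also: peak over basal fluorescence ratio from a 100 s FLIPR kinetic read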
# OXTR potentiator – human OXTR potentiation; AID 2445; CHO-OTR cells, Fluo-8 calcium fluorescence, potentiator mode; 0% = oxytocin EC15, 100% = EC100; activation, % at 3 µM; P30559; 320,000 compounds, 0.061% hits;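 active = activation above that plate's cutoff, the mean activation of tested compounds plus 3 SD, cut at about 6.6% in these data, passing the limit was not always enough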;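 also: 100% uses oxytocin at 75 nM as the full agonist control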
#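 Assay system: CHO cell line stably expressing human OTR. Reagent: EC15 oxytocin agonist. Dosing: single dose, 3.0 µM nominal final compound concentration. Timing: compound 6 min at room temperature before oxytocin, 100 s read. Signal: kinetic Fluo-8 calcium fluorescence. Controls: oxytocin EC15 low and EC100 high.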
# OXTR ag confirm – human OXTR agonism, confirmation. activation, % at 3 µM. 390 compounds, 20% hits. shares compounds with OXTR ag. CHO-OTR cells, Fluo-8 calcium fluorescence, agonist;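 active = mean activation above about 20% derived from the earlier single-dose screen, limit read from the data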;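 also: peak over minimum fluorescence ratio per well during a 100 second FLIPR read; 0% = DMSO alone and 100% = oxytocin high control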
# V1R ag counter 3x – V1R agonism in triplicate, counter-screen for OXTR agonists; shares compounds with OXTR ag; CHO-V1R cells, Fluo-8 calcium fluorescence, agonist; activation, % at 3 µM; 390 compounds, 10% hits;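 active = mean activation over triplicate exceeds the hit threshold set in the earlier primary screen, cut at about 20% in these data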;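 also: peak over basal fluorescence ratio within a 100 second read; 0% = DMSO alone and 100% = 3 nM vasopressin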
# * hit, by the source's call; x = not tested or not shown; ! = a repeat was not active. Sampled rows, rich in hits. Any-hit rate of the full collection: about 0.59%.
SMILES,zfTRPN1 agonist,TRPML3 agonist,V1aR counter,OXTR ag,OXTR potentiator,OXTR ag confirm,V1R ag counter 3x
COc1ccc(NS(=O)(=O)c2ccc(C(=O)N3CCN(c4ccc(F)cc4)CC3)cc2)cc1,x,x,16,22*,-14,16,15
Cn1c(N)c(C(=O)COC(=O)c2ccc([N+](=O)[O-])o2)c(=O)n(C)c1=O,3,1,1,1,0,x,x
COc1ccc(OCC(NS(=O)(=O)c2ccc(-n3cnnn3)cc2)C(C)C)cc1 (centres undefined),x,x,6,4,-12,x,x
CCCC(=O)c1ccc(N2CCN(C(=O)c3ccccc3Br)CC2)c(F)c1,7,4,8,20*,-20,6,7
COc1nc(C)cc(C)c1S(=O)(=O)c1ccccc1C,x,x,-1,-2,-5,x,x
c1ccc(CNc2ccccn2)cc1,x,x,-1,0,-10,x,x
COc1ccc(C(=O)O)cc1S(=O)(=O)Nc1ccc(Oc2ccccc2)cc1,x,x,1,0,-2,x,x
CC(C)c1ccc(/C=C2\SC(=O)N(CC(=O)NC3C=CS(=O)(=O)C3)C2=O)cc1 (centres undefined),x,x,10,10,-7,x,x
Cc1ccccc1-c1cc(C(=O)Nc2sc(C(=O)OC(C)C)c(C)c2C#N)c2ccccc2n1,2,2,13,21*,-11,14,13
CCCN1C(=O)S/C(=C\c2ccc(N3CCOCC3)o2)C1=O,0,1,7,2,4,x,x
Cc1ccc(Oc2ccc(NC(=O)Cn3ccsc3=N)cc2)cc1,1,1,9,23*,-29,12,3
CC(c1ccccc1)N1CCC(CNC(=S)Nc2cccc(Cl)c2)C1 (centres undefined),2,3,16,22*,-16,18,8
O=C(c1ccc(S(=O)(=O)Nc2ccc(F)cc2)cc1)N1CCN(c2ccccn2)CC1,10,6,13,21*,-16,14,12
C=CCN1C(=O)/C(=C/c2ccc(O)c(OC)c2)S/C1=N/c1nccs1,32*,16*,18,20*,-10,27*,38*
COc1ccc(C(CCN2CCCC(C)C2)c2c(OC)cc(OC)c3c(-c4ccccc4)cc(=O)oc23)cc1 (centres undefined),x,x,16,22*,-12,2,3
O=C(Nc1cccc([N+](=O)[O-])c1)c1cc2ccccc2cc1O,27*,17*,14,25*,-9,16,13
CC1CCC2(CC1)NC(=O)N(CC(=O)N1c3ccccc3CC1C)C2=O (centres undefined),x,x,-1,-2,-5,x,x
Cn1c(=O)c(C(=O)NNC(=O)c2ccccc2F)c(O)c2ccccc21,x,x,6,20*,-11,12,10
Cc1cc(C)nc(/N=C(\N)Nc2ccc(CC(=O)OC(C)C)cc2)n1,x,x,18,26*,-23,8,12
Cc1ccc(-c2csc(NC(=O)C3CCN(S(=O)(=O)c4cccs4)CC3)n2)cc1,3,4,5,7,-4,x,x
N#CC1=C(N)OC2=C(CC/C2=C\c2ccccc2Cl)C1c1ccccc1Cl (centres undefined),0,0,0,0,-8,x,x
Cc1cc(Cl)ccc1N=c1ssnc1Cl,2,1,10,21*,-9,21*,16
COC(=O)[C@@]1(Cc2ccc(OC)cc2)[C@@H]2C(=CC(=O)[C@H]2CC(=O)C(=O)N(C)C)CN1C(=O)c1ccccc1,1,1,1,0,-6,x,x
N#C/C(=C\c1ccc(N2CCOCC2)o1)C(=O)NC1CCCCC1,8,5,15,14,-8,x,x
COc1ccc(CNCCC(c2ccccc2)c2ccc3c(c2)OCO3)cc1 (centres undefined),-1,0,16,22*,-10,16,14
SMILES,zfTRPN1 agonist,TRPML3 agonist,V1aR counter,OXTR ag,OXTR potentiator,OXTR ag confirm,V1R ag counter 3x
O=C(Nc1cccc(Br)c1)c1ccc(Cl)c(S(=O)(=O)N2CCOCC2)c1,10,4,15,24*,-14,10,10
CN[C@H]1CC[C@@H](c2ccc(Cl)c(Cl)c2)c2ccccc21,2,3,9,21*!,-19,3,6
Cc1ccccc1OCC(=O)Nc1ccc(N2CCN(C)CC2)c(Cl)c1,x,x,13,20*,-13,3,2
Cc1nc(CNC(=O)CC2C(=O)NCCN2Cc2cccc(Oc3ccccc3)c2)cs1 (centres undefined),1,1,2,0,-9,x,x
CCO/C=C1\SC(=S)N(c2ccc(Cl)cc2)C1=O,0,1,3,3,0,x,x
COc1ccc(OCC(=O)Nc2ccc(N3CCN(C(=O)c4ccccc4)CC3)c(Cl)c2)cc1,x,x,7,12,-10,x,x
CCC1(c2ccc(F)cc2)NC(=O)N(CC(=O)Nc2ccc(N3CCCCC3)cc2)C1=O (centres undefined),x,x,15,27*,-18,16,14
O=C(NCc1ccccc1)c1sc(=S)n2c1[nH]c(=O)c1ccccc12,4,0,13,21*,-23,12,11
CC(=O)Nc1ccc(NC(=O)CSc2nnc(-c3cccs3)n2N)cc1,x,x,2,0,-1,x,x
Cc1cc(OCC(=O)Nc2ccncc2)c(C)cc1Br,4,3,17,21*,-10,11,10
COC(=O)c1ccc(CNC(=O)C2CCC(=O)N(C3CCCCCC3)C2)cc1 (centres undefined),x,x,3,0,-8,x,x
CCCCOc1ccc(CSCCN)cc1Cl,1,2,13,21*,-13,7,2
CN1CCS/C1=C/C=C1\SC(=S)N(CC(=O)O)C1=O,21*,10,19,33*,-7,31*,38*
Cc1cc(Nc2ccccc2)nc(NCc2ccccc2)n1,3,2,13,13,-16,x,x
Cc1occc1C(=O)Nc1cccc([N+](=O)[O-])c1C,0,0,-1,0,0,x,x
CN(C)CCNc1cnn(-c2ccccc2)c(=O)c1Cl,0,0,1,1,-3,x,x
CCN1C(N(C)CCc2cccs2)=N[C@@H](c2ccccc2)C(C(=O)OC)=C1C,x,x,0,1,-6,x,x
O=C(NCCc1ccco1)C(=O)NCC1CCCN1S(=O)(=O)c1ccccc1 (centres undefined),x,x,0,0,-4,x,x
COC(=O)c1ccc(NC(=O)CCN2C(=O)NC(C)(C)C2=O)cc1,x,x,0,2,-4,x,x
